PGC1a acetyl up: raises PGC1a acetylation signal in U2OS cells; U2OS PGC1a acetylation AlphaScreen, overnight; activation, % at 15.6 µM; hit rate 0.21% among 350,000; AID 651723;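 active = every replicate reaching activation of at least 50%, whatever the mean replicate activation; inconclusive = replicates that disagree or another doubt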;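 note: hits raise the AlphaScreen acetylation signal above neutral controls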
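Incubation: overnight compound treatment, 37 °C. System: U2OS cells transduced with flag-tagged PGC1a and GCN5 acetyltransferase. Detection: AlphaScreen lysate read. Compound: single-point compound dosing.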
G6PC hep suppr: PGC-1a acetylation activators affecting G6PC expression in hepatocytes. primary mouse hepatocytes, G6PC mRNA qPCR, forskolin. G6PC suppression (normalized activity, % of positive control; higher = more suppression), % at 26 µM. shares compounds with PGC1a acetyl up. AID 743463. 240 tested, under 10 active;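 active = dose curves showing G6PC suppression whose half-maximal dose is at most twice the top valid dose; inconclusive = flat curves with moderate negative activity, or unreliable fits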;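 note: G6PC expression relative to GAPDH housekeeping gene as delta delta Ct; 0% = median of neutral control wells and 100% = median of positive control wells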
PCK1 hep suppr: hepatocyte PCK1 expression change via PGC-1a acetylation activation; primary mouse hepatocytes, PCK1 mRNA qPCR, forskolin-stimulated; PCK1 expression decrease, unspecified at 26 µM; 230 tested, under 10 active; shares compounds with PGC1a acetyl up;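 active = compounds lowering PCK1 expression whose fitted half-maximal concentration is at most twice the top tested dose; inconclusive = flat fit with moderate opposite-direction effect, or poor fit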;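 note: values are delta delta Ct of PCK1 relative to GAPDH; higher delta delta Ct means lower PCK1 expression so positive values indicate hits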
Hep PGC-1a down: hepatocyte PGC-1a expression change via PGC-1a acetylation activation. shares compounds with PGC1a acetyl up. primary mouse hepatocytes, PGC-1a mRNA qPCR, forskolin; top dose 26 µM. max activity (PGC-1a expression decrease), %. 240 tested, under 10 active. AID 743467;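 active = compound lowering PGC-1a expression with fitted half-maximal concentration at most twice its top tested dose; inconclusive = flat curve with moderate opposite-direction effect, or poor fit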;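 note: 0% = neutral control wells median and 100% = positive control wells median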
Starred values were filed as active, the others as inactive; ? = inconclusive; . = not tested or not shown; [ ] = dose if it differs, or a comment. These entries were drawn from the full list.

SMILES	PGC1a acetyl up	G6PC hep suppr	PCK1 hep suppr	Hep PGC-1a down
CO[C@H]1CN(C)C(=O)c2ccc(NC(=O)C3CCOCC3)cc2OC[C@@H](C)N(C)C[C@@H]1C	-53	.	.	.
COCCCNC1CS(=O)(=O)CC1O (stereo not drawn)	-45	.	.	.
CCN(CC)C1CC(=O)N(c2ccc(Br)cc2)C1=O (stereo not drawn)	-41	.	.	.
O=C(CCCn1c(=O)[nH]c2cc(Cl)ccc2c1=O)NCCC1=CCCCC1	73*	60	?	-24
CN(C)CC(O)c1ccc(C=Cc2ccc(Cl)cc2)cc1 (stereo not drawn)	-51	.	.	.
Nc1ncc([N+](=O)[O-])c(N2CCCCCC2)n1	-53	.	.	.
CC(C)c1ccccc1NC(=O)Cn1c(-c2ccccc2Cl)nc2ccccc21	-43	.	.	.
CCCOc1cccc(C(=O)Nc2cc(NC(=O)c3ccco3)ccc2OC)c1	61*	.	.	.
COC(=O)C1=C(N)OC2=C(C(=O)CC(C)(C)C2)C1c1cccs1 (stereo not drawn)	57*	.	.	.
Cc1ccc(Nc2nnc(C)c3ccccc23)c(C)c1	?	-20	-29	88
COc1ccc(Nc2nnc(-c3ccc(C(N)=O)cc3)c3ccccc23)cc1	89*	157	78	111
Cc1ccc(S(=O)(=O)N(CC2CO2)c2ccccc2[N+](=O)[O-])cc1 (stereo not drawn)	-79	.	.	.
C[C@H]1CN([C@@H](C)CO)C(=O)c2cccc(NS(=O)(=O)c3ccc(F)cc3)c2O[C@H]1CN(C)Cc1ccc(C(F)(F)F)cc1	-55	23	37	89
Cc1oc2c(c1C(=O)c1ccccc1)C(=O)C(=O)c1ccccc1-2	-66	.	.	.
CC(C)(C)c1ccc(NC(=O)N2CCCN(c3ccc([N+](=O)[O-])cn3)CC2)cc1	186*	.	.	.
Cc1ccc(NC(=O)C2C(c3ccccc3)C2(Cl)Cl)c(C)c1 (stereo not drawn)	-71	.	.	.
COc1cccc(/C=N/NC(=O)c2ccc(-n3cnnn3)cc2)c1	84*	.	.	.
Oc1ccc(-c2nnc(-c3ccc(O)cc3)nn2)cc1	74*	.	.	.
CC1=C(C(=O)OCc2ccc3c(c2)OCO3)C(c2ccc(Cl)cc2)NC(=O)N1 (stereo not drawn)	-43	.	.	.
COc1ccccc1-c1ccc2c(c1)C(C)(Cc1ccc(OC(F)(F)F)cc1)C(=O)N2 (stereo not drawn)	?	-17	52	51
O=C(CCc1nc2ccccc2c(=O)[nH]1)OCC(=O)N1CCc2ccccc21	-53	.	.	.
Cc1ccc(NC(=S)NNC(=O)c2nn(C)c(C)c2Cl)cc1	-42	.	.	.
Fc1ccc(/C=N/N2CCCCC2)c(F)c1	-66	.	.	.
COc1ccc(CN(C)C[C@H]2Oc3ccc(NC(=O)Cc4cn(C)c5ccccc45)cc3CC(=O)N([C@@H](C)CO)C[C@@H]2C)cc1	-41	.	.	.
COc1ccc(C(=O)NC(=S)N(C)Cc2ccccc2)cc1Br	-49	.	.	.
SMILES	PGC1a acetyl up	G6PC hep suppr	PCK1 hep suppr	Hep PGC-1a down
Cc1cc(N)c2cc(NC(=O)/C=C/c3ccccc3Cl)ccc2n1	-80	.	.	.
CCC(=O)N(CC)c1nc(-c2ccc(OC)cc2)cs1	-48	-10	-26	65
CC(=O)Nc1cc(C(=O)OCc2cccc([N+](=O)[O-])c2)ccc1C	-49	.	.	.
COc1ccc(NC(=O)N(C)C[C@H]2OCc3ccccc3-c3c(n(C)c4ccccc34)C(=O)N([C@@H](C)CO)C[C@H]2C)c(OC)c1	85*	11[9 µM]	47	80
COc1ccc(-c2[nH]ncc2CN(C)C(C)c2ccon2)cc1F (stereo not drawn)	-80	.	.	.
Cc1noc(C)c1NC(=O)N(C)C[C@@H]1Oc2ccc(NS(=O)(=O)c3cn(C)cn3)cc2C(=O)N([C@@H](C)CO)C[C@@H]1C	-46	.	.	.
c1cncc(CNc2ncnc3ccc(-c4ccoc4)cc23)c1	-55	.	.	.
CC1(C)OC(C)(C)/C(=C\c2ccc(OCC(N)=O)cc2)C1=O	-46	.	.	.
CO[C@H]1CN(C)C(=O)c2ccc(NC(=O)c3ccno3)cc2OC[C@H](C)NC[C@H]1C	-51	.	.	.
O=C(CC1S/C(=N/N=C/c2c[nH]c3ccccc23)NC1=O)Nc1ccccc1 (stereo not drawn)	-42	.	.	.
Cc1ccc(C(=O)c2cncc(Br)c2)cc1	-42	.	.	.
Nn1cnnc1N/N=C/c1ccc(Cl)c([N+](=O)[O-])c1	-53	.	.	.
O=C(N=Nc1c(O)[nH]c2ccccc12)c1cc(-c2cccs2)[nH]n1	-48	.	.	.
COc1cccc(CN2CCC(CO)(CC3CCCCO3)CC2)c1 (stereo not drawn)	-100	.	.	.
Cc1nc([N+](=O)[O-])c(Br)n1CC(=O)c1ccc(Br)cc1	-64	.	.	.
COc1ccc(-c2nc(N)c(C#N)c(-c3cccnc3)c2C)cc1	?	2	7.5	40
C[C@@H]1CN([C@H](C)CO)C(=O)c2c(c3ccccc3n2C)-c2ccccc2CO[C@@H]1CN(C)C(=O)Nc1ccccc1C(F)(F)F	96*	10	17	117
CC(=O)c1c(C)oc2ccc(N(C(C)=O)S(=O)(=O)c3ccc(Cl)c([N+](=O)[O-])c3)cc12	-61	.	.	.
CCOC(=O)c1ccc(N2C(=O)CC(N3CCC(O)(c4ccc(Br)cc4)CC3)C2=O)cc1 (stereo not drawn)	-47	.	.	.
Cc1nnc(SCC(=O)N2CCC(c3noc4ccc(F)cc34)CC2)s1	-57	.	.	.
CCOC(=O)C1=C(CNCc2ccc(C)cc2)NC(=O)NC1c1cc(C)ccc1C (stereo not drawn)	-50	.	.	.
Cc1ccccc1OCC(O)CNC1CCC(NCC(O)COc2ccccc2C)CC1 (stereo not drawn)	88*	.	.	.
O=C1c2ccccc2-c2c1cccc2C(=O)N1CCN(C(=O)c2ccco2)CC1	-43	.	.	.
COC(=O)/C(=C\Nc1cccc(Cl)c1C)c1ncc(C(F)(F)F)cc1Cl	-41	.	.	.
CSc1n[nH]c(NC(=O)c2c(-c3c(Cl)cccc3Cl)noc2C)n1	-65	.	.	.
SMILES	PGC1a acetyl up	G6PC hep suppr	PCK1 hep suppr	Hep PGC-1a down
Cc1nn(C)c(C)c1N1C(=O)c2cccc3c(Br)ccc(c23)C1=O	-78	.	.	.
C[C@@H]1CN([C@H](C)CO)C(=O)c2cccc(NC(=O)c3nc4ccccc4s3)c2O[C@@H]1CN(C)C(=O)Nc1ccc(F)cc1	-46	.	.	.
C#CCN1C(=O)C(O)(CC(=O)c2ccc(OC)c(OC)c2)c2ccccc21 (stereo not drawn)	-43	.	.	.
CC(C)(C)C1CCC(CN2C(Nc3ccccc3)=NC[C@@H]2Cc2ccccc2)CC1 (stereo partly drawn)	-88	.	.	.
Cc1ccc(C(=O)c2c[nH]c(C(=O)NCc3cccnc3)c2)cc1	75*	18	156	37
CC(C)CC(=O)/C(=C\c1ccc(Cl)cc1Cl)n1cncn1	-60	.	.	.
CC(C)(C)OC(=O)NC(Cc1ccccc1)C(=O)NCCCC(=O)O (stereo not drawn)	-43	.	.	.
COC(=O)c1cc(CN2C(=O)c3ccccc3C2=O)c(O)c([N+](=O)[O-])c1	-40	.	.	.
CNC[C@H]1Oc2ccc(NC(=O)CCN3CCOCC3)cc2C(=O)N([C@H](C)CO)C[C@H]1C	-42	.	.	.
Cc1c(/C(O)=C2\C(=O)C(=O)N(CCCN(C)C)C2c2ccccc2)cnn1-c1ccccc1 (stereo not drawn)	-82	.	.	.
N#CC1=C(N)Oc2c(ccc3ccccc23)C1c1ccsc1 (stereo not drawn)	57*	.	.	.
Cc1noc(C)c1NC(=O)Nc1cccc2c1O[C@H](CN(C)Cc1ccc(Oc3ccccc3)cc1)[C@H](C)CN([C@@H](C)CO)C2=O	-100	.	.	.
C[C@@H]1CN([C@H](C)CO)C(=O)CCCn2cc(nn2)CO[C@@H]1CN(C)C(=O)OCc1ccccc1	-46	.	.	.
C[C@@H]1CN([C@H](C)CO)C(=O)c2c(c3ccccc3n2C)-c2ccccc2CO[C@@H]1CN(C)C(=O)c1ccc(F)cc1	78*	61[23.5 µM]	95[23.5 µM]	109
N#Cc1c(-c2cccc(Br)c2)cc(-c2ccco2)[nH]c1=O	-43	.	.	.
O=C(Cc1csc(N2CCOCC2)n1)N/N=C/c1cccc(O)c1	-56	.	.	.
Cc1ccc(CNn2cnnc2SCC(=O)NC(C)(C)C)cc1	-42	.	.	.

Screens (PubChem)
